Only a selection was taken, and hits are over-represented in it overall.
CHOP UPR activ: activators of apoptotic CHOP UPR arm, primary screen, cell-based, CHO-CHOP luciferase reporter, luminescence, uHTS. UPR activation; percent of tunicamycin response over DMSO baseline. activation, % at 10 µM. 0.34% of 330,000 active;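 active = at 10 µM dose, activation of 40% or more, normalized to positive control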
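System: CHO-CHOP luciferase reporter cell line; amount: 500 cells/well; buffer or medium: F12 medium containing 10% fetal bovine serum; incubation: 6 h compound exposure at 37 °C after overnight seeding; measured by: luciferase luminescence after 10 min with Steady-Glo reagent; evaluation: % reporter activation, DMSO baseline versus tunicamycin full activation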
CHOP inh: inhibitors of CHOP promoter induction, primary screen, cell-based, unfolded protein response, luciferase reporter; CHO-K1 CHOP-promoter luciferase, tunicamycin-induced, 15-18 h; inhibition, % at 10 µM; AID 2732, 2010; 3.8% of 220,000 active;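 active = compounds that reduced the stress-induced luciferase reporter signal by more than about 70% of percent inhibition, limit read from the data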
UPR XBP1 act: activators of adaptive XBP1 UPR arm, primary screen, cell-based, CHO-XBP1 luciferase reporter, luminescence, uHTS; IRE1-XBP1 UPR activation; percent of tunicamycin response, DMSO as zero; activation, % at 20 µM; 0.33% of 330,000 active;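 active = versus positive control, 20 µM dose yields 30% or more activation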
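Test system: CHO-XBP1 luciferase reporter cells | Buffer or medium: Serum-containing F12 medium, 10% FBS | Schedule: 6 h compound exposure at 37 °C, 5% CO2 | Detection: Steady-Glo luciferase glow luminescence, 10 min after reagent addition | Read-out basis: Activation, % of tunicamycin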
A1 inh: caspase 3/7 activation in MEF A1-2A-BIM cells, primary screen, A1 inhibitor project, cell-based, luminescence, HTS; Caspase-Glo 3/7 luminescence, 3 h; percent of clofoctol response, vehicle zero; caspase activation, % (test concentration not listed); 0.066% of 330,000 active; AID 2462, 2010;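 active = over half of replicate activation scores above 10%, or exactly half above 10 with the replicate mean above 10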
Each line names hits and unclear results; the compound was inactive in the other large screens.

Cc1csc(NC(=O)CSc2nnc(-c3ccccc3)o2)n1	none
COc1cc(NC(=O)c2ccno2)cc(C(=O)Nc2cccc(C(F)(F)F)c2)c1	none
Cn1c(CSCc2ccc(Cl)cc2)nnc1SCC(=O)Nc1nc2ccccc2s1	CHOP inh 92 (no result: A1 inh)
Cc1cc2ncn(S(=O)(=O)c3ccc(S(=O)(=O)N4CCOCC4)cc3)c2cc1C	none
CC1=C(C(=O)OC(C)C)C(c2ccccc2Cl)CC(=O)N1 (stereo not drawn)	CHOP inh 76.4
CCN1C(=O)C2(C(C#N)=C(N)Oc3c2c(C)nn3-c2ccccc2)c2ccccc21 (stereo not drawn)	none
Cc1cc(NC(=O)CCC(=O)N(CC(=O)NCC2CCCO2)c2ccc3c(c2)OCCO3)no1 (stereo not drawn)	none
CCOC(=O)NC(NCc1ccccc1Cl)(C(F)(F)F)C(F)(F)F	CHOP inh 95
COC(=O)COc1ccc(S(=O)(=O)NCCC2=CCCCC2)cc1Cl	none
CCCc1nc2ccccc2c(C(=O)OCC(=O)Nc2cccc(S(=O)(=O)N3CCOCC3)c2)c1CC	CHOP inh 77
Cc1ccc(C2=Nc3ccccc3N=C(C(Cl)Cl)C2)cc1	CHOP inh 84
COc1ccc(/C=C/c2nc(-c3ccccc3O)n[nH]2)cc1	CHOP inh 78.9
O=S(=O)(c1ccc(Cl)cc1)N1CCNCC1	none
CCOC(=O)n1c(=O)n(Cc2c(Cl)cccc2Cl)c2ccccc21	CHOP inh 73
O=c1oc2cc(Br)ccc2n1CSC1=NCCS1	CHOP inh 71
CC(C)COc1ccc(C(=O)N(Cc2ccco2)C2CCS(=O)(=O)C2)cc1 (stereo not drawn)	none
O=C(CSCCNS(=O)(=O)c1ccccc1)Nc1ccccc1	CHOP inh 74
CC1CCc2c(sc(NC(=O)CSc3ncn[nH]3)c2C#N)C1 (stereo not drawn)	CHOP inh 85
CC(C)[C@@H]1CC[C@@H](C)C[C@H]1OC(=O)C[n+]1cc(-c2ccc(Cl)cc2)n2c1CCCCC2	none
Cc1[nH]n(-c2ccccc2)c(=O)c1C=NCC1CCCO1 (stereo not drawn)	none
CC(C)=CCC/C(C)=C/Cc1c(O)ccc(C(=O)/C=C/c2ccc(O)cc2)c1O	CHOP inh 86
NC(N)=N/N=C/c1ccc(OCc2ccccc2)c(OCc2ccccc2)c1	CHOP UPR activ 63 (no result: CHOP inh)
COc1nc(N)c(C#N)c(-c2ccc(N(C)CCC#N)cc2)c1C#N	none
CC(=O)Nc1sc(C)c(C)c1C(=O)OC(C)C	none
COc1cccc(Oc2cn[nH]c2-c2ccc(OC)cc2O)c1	CHOP inh 84
CN(CCOCCOc1ccc2ccccc2c1)Cc1ccccc1	CHOP inh 71
COc1cc(/C=N/O)ccc1OCc1ccc(Cl)cc1	none
Cc1ccccc1OCCCCc1c(C)n[nH]c1C	CHOP inh 85
COCCn1c(=NC(=O)c2ccco2)sc2cc(C(=O)OC)ccc21	none
COc1ccc(-n2c(=S)[nH]c3cc(C(=O)Nc4ccc(OC)c(OC)c4)ccc3c2=O)cc1	none (no result: CHOP UPR activ, UPR XBP1 act)
Nc1[nH]n2c(=O)c3c(nc2c1N=Nc1ccc(Cl)cc1)CCCC3	CHOP inh 78
Cc1nnc2n1NC(c1ccc(Cl)cc1)C(C(=O)N(C)C1CCCCC1)S2 (stereo not drawn)	none
Cc1cc(Cl)ccc1OCCCC(=O)N/N=C/c1cccc([N+](=O)[O-])c1	CHOP inh 88
CC(C)(C)c1[nH]nc2c1C(C1C=CCCC1)C(C#N)=C(N)O2 (stereo not drawn)	CHOP inh 83
Cc1ccccc1/C=C/C1=NCCN1	CHOP inh 99
Cc1ccc(Oc2nc3c(c(=O)n(Cc4ccccc4F)c(=O)n3C)n2C)cc1	CHOP inh 94
Cc1cccc(-c2noc(CSc3ccccc3)n2)c1	CHOP inh 70
Cc1ccc(S(=O)(=O)NCCSCc2ccccc2)cc1	none
COc1ccc(/C=N/n2c(=O)[nH]c3c([nH]c4ccc(Br)cc43)c2=O)cc1CN1CCOCC1	none
Clc1ccc(CSc2nnc(-c3ccccn3)n2Cc2ccco2)c(Cl)c1	CHOP inh 82
CCOC(=O)C1CCCN(Cc2ccc(-c3ccccc3)cc2)C1 (stereo not drawn)	none (no result: CHOP inh)
O=C(N/N=C/c1ccccc1O)NC12CC3CC(CC(C3)C1)C2	none (no result: CHOP inh)
CC(NC(=O)c1cnc2ccccc2n1)c1ccccc1 (stereo not drawn)	none (no result: CHOP inh)
c1ccc(Cc2nnc3sc(Nc4ccccc4)nn23)cc1	none
COc1ccc(C(=O)/C=C2/C(=O)Nc3ccccc32)cc1OC	CHOP UPR activ 48 (no result: CHOP inh)
COc1nnc(-c2ccc(N3CCCCC3)c(NC(=O)C3CCCCC3)c2)c2ccccc12	CHOP inh 80
COc1ccc(-c2ccc3c(c2)S(=O)(=O)c2cccc(C(=O)NCc4ccccc4Cl)c2C3=O)cc1OC	none (no result: CHOP inh)
CCC(=O)n1nc(-c2cccnc2)nc1NCc1ccccc1	none (no result: CHOP UPR activ, UPR XBP1 act, A1 inh)
Cc1ccc(NC(=O)Nc2nc(-c3ccc(C)s3)cs2)cc1	CHOP inh 86
N#Cc1cc2cc3c(cc2nc1SCC(=O)OC1CCCCC1)OCO3	CHOP inh 79
CSc1nsc(NC(=O)Cc2ccccc2)n1	none
CCN(C(=O)CSc1nnc(COc2ccccc2F)n1N)C1CCS(=O)(=O)C1 (stereo not drawn)	none (no result: CHOP inh)
COC(=O)c1sc(-c2ccccc2)cc1NC(=O)c1ccc(OC)cc1	none
S=c1nc(-c2ccco2)[nH][nH]1	CHOP inh 74.4
CCCc1[nH]nc2c1C(c1ccccc1OC)C(C#N)=C(N)O2 (stereo not drawn)	none
Cc1cccc(N2CCN(C(=O)c3cc4c(=O)n(C)c5ccccc5c4n3C)CC2)c1C	CHOP inh 79
COC(=O)c1sc(NC(=O)c2cc(-c3ccccc3)nc3ccccc23)c(C#N)c1C	CHOP inh 75
Cc1ccc2c(c1)SC1=NC(c3ccccc3)(C(F)(F)F)NC(=O)N12 (stereo not drawn)	CHOP inh 70
CCCc1nc(SCC(=O)Nc2nnc(SCC)s2)c2c(=O)n(C)c(=O)n(C)c2n1	none
CCN1CCCc2cc(CN(CCN3CCOCC3)C(=O)Nc3ccc(C)c(C)c3)ccc21	none
Cc1cc(C)c(-c2csc(NC(=O)COC(=O)c3ccc4c(c3)OCO4)n2)c(C)c1	none
COc1ccc(Br)cc1/C=N/NC(=O)c1ccc(COc2ccc3c(c2)CCC3)o1	none
C/C(=N\NC1=NCCN1)c1ccc(N)c([N+](=O)[O-])c1	none
CCCCNc1nnc(Cc2ccc(Cl)cc2)c(=O)[nH]1	none (no result: CHOP inh)
